According to ChEMBL document CHEMBL1145915, “Molecular model of the alpha(IIb)beta(3) integrin” (J Med Chem, 2003):
pIC50: −log10 of the molar value.

Legend:
[1] = molecular target: Integrin alpha-IIb/beta-3 (Homo sapiens, UniProt P05106+P08514); assay: Inhibition of human alphaIIb-beta3 integrin in platelet aggregation assay
[2] = molecular target: Integrin alpha-V/beta-3 (Homo sapiens, UniProt P05106+P06756); assay: Inhibition of binding to human Vitronectin receptor (integrin alphaV-beta3); type: protein-complex assay
Sequence of Integrin alpha-V/beta-3 (P05106 27-788 limits assumed): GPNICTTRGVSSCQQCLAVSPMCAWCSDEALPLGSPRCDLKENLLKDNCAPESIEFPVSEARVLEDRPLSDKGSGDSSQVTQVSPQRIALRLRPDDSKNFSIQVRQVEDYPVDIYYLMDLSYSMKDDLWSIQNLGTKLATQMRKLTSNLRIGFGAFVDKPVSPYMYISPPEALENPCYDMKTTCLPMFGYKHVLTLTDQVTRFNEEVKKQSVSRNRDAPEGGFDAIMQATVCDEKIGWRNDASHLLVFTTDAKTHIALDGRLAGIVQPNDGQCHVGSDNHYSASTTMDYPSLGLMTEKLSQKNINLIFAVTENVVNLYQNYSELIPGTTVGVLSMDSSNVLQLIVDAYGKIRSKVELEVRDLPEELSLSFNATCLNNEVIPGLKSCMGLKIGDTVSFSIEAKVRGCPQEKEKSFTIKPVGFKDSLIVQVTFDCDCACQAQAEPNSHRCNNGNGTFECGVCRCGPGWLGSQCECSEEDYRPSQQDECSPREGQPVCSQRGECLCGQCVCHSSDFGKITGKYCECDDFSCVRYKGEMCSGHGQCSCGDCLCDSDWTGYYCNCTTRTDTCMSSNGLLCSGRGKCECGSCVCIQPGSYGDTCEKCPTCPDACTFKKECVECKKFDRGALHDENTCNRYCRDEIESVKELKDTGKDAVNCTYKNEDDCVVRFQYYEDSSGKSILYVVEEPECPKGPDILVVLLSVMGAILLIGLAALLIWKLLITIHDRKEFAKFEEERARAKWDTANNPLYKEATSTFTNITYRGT
Sequence of Integrin alpha-V/beta-3 (P06756 31-889 limits assumed): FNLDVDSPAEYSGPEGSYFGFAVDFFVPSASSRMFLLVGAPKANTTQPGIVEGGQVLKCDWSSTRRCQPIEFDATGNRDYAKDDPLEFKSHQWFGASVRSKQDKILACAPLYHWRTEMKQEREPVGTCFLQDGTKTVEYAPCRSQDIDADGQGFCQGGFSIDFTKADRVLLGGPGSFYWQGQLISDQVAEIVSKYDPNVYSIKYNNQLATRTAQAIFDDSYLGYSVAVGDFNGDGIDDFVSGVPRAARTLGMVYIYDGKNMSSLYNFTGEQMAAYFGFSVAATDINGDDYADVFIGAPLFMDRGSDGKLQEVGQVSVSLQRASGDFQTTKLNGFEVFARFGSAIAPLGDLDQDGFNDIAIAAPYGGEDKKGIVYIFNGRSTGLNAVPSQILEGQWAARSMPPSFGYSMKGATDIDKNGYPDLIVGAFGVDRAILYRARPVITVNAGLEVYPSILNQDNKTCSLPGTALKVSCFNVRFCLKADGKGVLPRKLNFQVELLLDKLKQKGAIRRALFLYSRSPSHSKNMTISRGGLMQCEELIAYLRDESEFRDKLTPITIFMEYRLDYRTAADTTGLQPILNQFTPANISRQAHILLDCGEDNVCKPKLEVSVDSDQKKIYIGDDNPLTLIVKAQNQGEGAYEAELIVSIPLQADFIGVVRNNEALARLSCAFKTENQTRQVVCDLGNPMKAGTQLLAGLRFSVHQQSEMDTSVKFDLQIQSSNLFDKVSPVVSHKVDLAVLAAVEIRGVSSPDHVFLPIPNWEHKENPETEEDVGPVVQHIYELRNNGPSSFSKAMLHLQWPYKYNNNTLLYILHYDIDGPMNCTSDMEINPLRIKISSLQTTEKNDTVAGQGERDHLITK
Sequence of Integrin alpha-V/beta-3 (P06756 891-1048 limits assumed): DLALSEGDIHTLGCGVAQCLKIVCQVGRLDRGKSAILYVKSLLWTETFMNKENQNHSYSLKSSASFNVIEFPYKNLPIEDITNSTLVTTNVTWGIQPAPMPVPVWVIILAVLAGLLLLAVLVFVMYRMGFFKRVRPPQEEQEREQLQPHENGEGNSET
How it was run: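 Scintillation proximity binding assay with lyophilized wheat germ agglutinin SPA beads. Receptor was αvβ3 integrin purified from HEK 293 cells overexpressing human recombinant αvβ3. Tracer was a 125I-labeled ligand, and test compounds were scored by displacement of its binding.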

Sequence of Integrin alpha-IIb/beta-3 (P05106 27-788 limits assumed): as the sequence (P05106 27-788 limits assumed) above
Sequence of Integrin alpha-IIb/beta-3 (P08514 32-887 limits assumed): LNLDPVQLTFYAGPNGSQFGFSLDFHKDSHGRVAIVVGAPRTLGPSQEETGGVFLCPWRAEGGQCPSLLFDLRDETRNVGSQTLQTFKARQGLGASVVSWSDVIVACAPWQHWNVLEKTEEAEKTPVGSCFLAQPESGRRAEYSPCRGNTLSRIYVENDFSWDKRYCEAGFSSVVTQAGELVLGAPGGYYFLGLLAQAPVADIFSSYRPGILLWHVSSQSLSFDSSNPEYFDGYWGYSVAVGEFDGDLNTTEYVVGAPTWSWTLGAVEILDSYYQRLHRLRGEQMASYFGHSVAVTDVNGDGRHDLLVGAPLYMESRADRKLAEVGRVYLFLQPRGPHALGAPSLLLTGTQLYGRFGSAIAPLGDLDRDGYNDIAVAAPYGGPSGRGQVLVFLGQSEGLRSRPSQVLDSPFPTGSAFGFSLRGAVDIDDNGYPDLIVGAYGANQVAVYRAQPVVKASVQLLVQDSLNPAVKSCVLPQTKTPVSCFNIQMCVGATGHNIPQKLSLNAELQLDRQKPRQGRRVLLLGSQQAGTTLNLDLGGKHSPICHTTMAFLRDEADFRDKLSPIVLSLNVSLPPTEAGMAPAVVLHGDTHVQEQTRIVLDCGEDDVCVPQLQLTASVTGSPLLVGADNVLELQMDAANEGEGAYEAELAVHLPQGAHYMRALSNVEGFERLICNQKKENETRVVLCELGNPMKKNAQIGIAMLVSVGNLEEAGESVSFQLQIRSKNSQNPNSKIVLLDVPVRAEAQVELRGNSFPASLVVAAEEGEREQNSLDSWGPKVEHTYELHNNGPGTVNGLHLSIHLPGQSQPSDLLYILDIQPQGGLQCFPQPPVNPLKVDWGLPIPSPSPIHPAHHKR
Sequence of Integrin alpha-IIb/beta-3 (P08514 891-1039 limits assumed): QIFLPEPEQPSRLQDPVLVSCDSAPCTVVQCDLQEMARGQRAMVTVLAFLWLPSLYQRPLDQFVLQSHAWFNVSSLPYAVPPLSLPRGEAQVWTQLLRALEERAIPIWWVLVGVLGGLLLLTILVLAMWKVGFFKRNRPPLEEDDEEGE

SMILES | pIC50 [1] | pIC50 [2]
O=C(O)CC(NC(=O)CCCCc1ccc2c(n1)NCCC2)c1cncnc1 (stereo not drawn) |  | 8.48
CCCCS(=O)(=O)N[C@@H](Cc1ccc(OCCCCC2CCNCC2)cc1)C(=O)O [TIROFIBAN] |  | < 6.00
CC1(C)[C@@H]2CC[C@@]1(CS(=O)(=O)N[C@@H](CNC(=O)c1ccc(CCc3ccc4c(n3)NCCC4)cc1)C(=O)O)C(=O)C2 |  | 9.96
N=C(N)NCCC[C@H](N)C(=O)NCC(=O)N[C@@H](CC(=O)O)C(=O)O |  | < 5.00
Nc1cccc(CCc2ccc(C(=O)NC[C@H](NS(=O)(=O)c3ccccc3)C(=O)O)cc2)n1 |  | 10.10

Further lines, results first:

pIC50 [1] | pIC50 [2] | SMILES
8.00 | < 6.00 | O=C(NC[C@H](NS(=O)(=O)c1ccccc1)C(=O)O)c1ccc(OCCC2CCNCC2)cc1
 | < 6.00 | O=C(NC[C@H](NS(=O)(=O)c1ccccc1)C(=O)O)c1ccc(N2CCNCC2)cc1
